This assay concerns the target Muscarinic acetylcholine receptor M2 (Homo sapiens) (UniProt P08172). The experiment in a line: M2 positive allosteric modulation, counter-screen, dose response, counter-screen, human, CHO Gqi5 cells, calcium fluorescence (AID 588746). The note with it: CHO hM2/Gqi5 calcium mobilization, Fluo-4 fluorescence. A digest of the protocol: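 System: hM2/Gqi5 CHO cells | Reagent: ACh EC20 then ACh EC80 | Incubation: 144 s compound pretreatment, 86 s EC20–EC80 gap, 37 °C | Technique: Fluo-4 calcium kinetic read | Benchmarks: 1 mM ACh maximum | Measure: Baseline-corrected calcium signal as percent of 1 mM ACh maximum, logistic-fit EC50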
On the technique in general: Counterscreens check selectivity or assay interference.

Molecules are shown by their SMILES. Active and inactive are the calls of the source.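 Rule for the calls: active = a clear concentration-dependent response in the calcium flux assay, with a fitted half-maximal potency; inactive = the rest.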

Chain of Muscarinic acetylcholine receptor M2 (Homo sapiens) (P08172 whole entry, looked up): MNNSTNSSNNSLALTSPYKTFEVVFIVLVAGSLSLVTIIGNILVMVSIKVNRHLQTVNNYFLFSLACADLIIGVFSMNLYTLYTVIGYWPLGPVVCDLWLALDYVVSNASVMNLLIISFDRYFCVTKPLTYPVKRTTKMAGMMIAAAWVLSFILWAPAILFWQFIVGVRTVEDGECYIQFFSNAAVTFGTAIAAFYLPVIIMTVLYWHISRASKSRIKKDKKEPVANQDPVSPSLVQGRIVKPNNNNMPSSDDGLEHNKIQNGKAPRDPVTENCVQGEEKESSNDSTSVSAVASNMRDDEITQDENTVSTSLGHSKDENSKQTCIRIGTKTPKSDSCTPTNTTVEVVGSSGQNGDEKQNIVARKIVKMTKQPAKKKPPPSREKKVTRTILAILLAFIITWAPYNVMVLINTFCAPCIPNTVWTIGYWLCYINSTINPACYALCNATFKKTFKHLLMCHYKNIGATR

Consider `Cc1nc2sc(C(=O)NCc3ccncn3)c(N)c2c(C)c1Cl`, for which, where the note is “at 30 µM (top of the series)”, the “percent of ACh max response” value is “inactive”. On the same count and under the same terms, the result for `Cc1nc2sc(C(=O)NCc3cccc(F)c3F)c(N)c2c(C)c1Cl` reads “inactive”. As for `Cc1nc2sc(C(=O)NCc3ccc4c(c3)OCO4)c(N)c2c(C)c1Cl`, the “percent of ACh max response” value (at 36.8 µM (top of the series)) is “inactive”. As to `Cc1nc2sc(C(=O)NCCc3ccncc3)c(N)c2c(C)c1Cl`, the “percent of ACh max response” value (at 30 µM (top of the series)) was “inactive”. Consider `Cc1nc2sc(C(=O)NCc3ccncc3)c(N)c2c(C)c1Cl`, for which the “percent of ACh max response” value (at 45.3 µM (top of the series)) is “inactive”. On the same count and under the same terms, with `Cc1nc2sc(C(=O)NCc3cccnc3)c(N)c2c(C)c1Cl` the entry was “inactive”. Regarding `Cc1nc2sc(C(=O)NCc3ccccc3)c(N)c2c(C)c1Cl`, under “at 37.4 µM (top of the series)”, the “percent of ACh max response” value is “inactive”. `Cc1nc2sc(C(=O)NCc3nccs3)c(N)c2c(C)c1Cl`: under “at 30 µM (top of the series)”, the “percent of ACh max response” value is “inactive”. With `Cc1nc2sc(C(=O)NC3CC3)c(N)c2c(C)c1Cl`, the EC50 (usually the concentration giving half of the maximal effect) is 548 nM.
